Source: ChEMBL document CHEMBL1132646, “Synthesis and evaluation of new sulfur-containing L-arginine-derived inhibitors of nitric oxide synthase” (J Med Chem, 1999)

What was measured:
[1] = target: T1, Nitric oxide synthase, inducible (Mus musculus, UniProt P29477); assay: Effective concentration against NADPH oxidase activity of iNOS
T1 sequence (P29477 whole entry): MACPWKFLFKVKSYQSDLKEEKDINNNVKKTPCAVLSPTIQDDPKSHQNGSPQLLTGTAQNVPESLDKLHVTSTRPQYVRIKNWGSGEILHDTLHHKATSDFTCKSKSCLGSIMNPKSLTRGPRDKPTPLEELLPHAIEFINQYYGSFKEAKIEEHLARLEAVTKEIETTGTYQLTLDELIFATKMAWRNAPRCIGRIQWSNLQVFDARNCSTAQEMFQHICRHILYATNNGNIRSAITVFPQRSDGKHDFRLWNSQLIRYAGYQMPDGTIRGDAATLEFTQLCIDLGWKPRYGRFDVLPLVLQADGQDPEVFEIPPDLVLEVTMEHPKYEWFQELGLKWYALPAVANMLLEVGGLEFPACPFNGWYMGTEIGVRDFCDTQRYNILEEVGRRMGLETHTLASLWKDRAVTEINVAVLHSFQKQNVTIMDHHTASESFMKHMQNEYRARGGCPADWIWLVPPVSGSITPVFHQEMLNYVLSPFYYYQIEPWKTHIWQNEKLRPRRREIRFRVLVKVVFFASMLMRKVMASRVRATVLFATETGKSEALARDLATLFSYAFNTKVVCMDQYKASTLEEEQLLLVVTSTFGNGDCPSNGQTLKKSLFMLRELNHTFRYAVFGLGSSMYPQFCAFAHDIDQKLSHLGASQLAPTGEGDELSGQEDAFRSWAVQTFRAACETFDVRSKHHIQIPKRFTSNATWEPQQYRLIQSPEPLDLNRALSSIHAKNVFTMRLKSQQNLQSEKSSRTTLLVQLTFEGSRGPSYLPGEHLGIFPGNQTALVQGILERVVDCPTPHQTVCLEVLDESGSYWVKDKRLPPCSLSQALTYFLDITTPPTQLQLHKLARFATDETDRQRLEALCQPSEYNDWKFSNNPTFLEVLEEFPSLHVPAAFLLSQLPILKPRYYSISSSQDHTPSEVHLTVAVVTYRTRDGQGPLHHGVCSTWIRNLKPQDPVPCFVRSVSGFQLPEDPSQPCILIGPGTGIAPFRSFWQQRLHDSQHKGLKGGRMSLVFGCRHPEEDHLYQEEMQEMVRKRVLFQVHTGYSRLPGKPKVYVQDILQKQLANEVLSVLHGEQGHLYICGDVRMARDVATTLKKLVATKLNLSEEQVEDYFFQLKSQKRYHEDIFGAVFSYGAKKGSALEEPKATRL
In short: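 Mouse His6-tagged iNOS (E. coli BL21-DE3 expressed, Ni-NTA purified), 0.5 μM, in 40 mM HEPES pH 7.4 with 0.3 mM DTT, 4 μM each FAD/FMN/H4B, 10 units/mL catalase and SOD, varied analogue concentrations; started with 0.1 mM NADPH. NADPH oxidation rate followed as absorbance drop at 340 nm, 37 °C, triplicate; EC50 for decreased oxidase activity.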

Nitric oxide synthase 3 = target: T2, Nitric oxide synthase 3 (Homo sapiens, UniProt P29474); assay: Inhibitory concentration against mammalian endothelial nitric oxide synthase (eNOS)
T2 sequence (P29474 whole entry): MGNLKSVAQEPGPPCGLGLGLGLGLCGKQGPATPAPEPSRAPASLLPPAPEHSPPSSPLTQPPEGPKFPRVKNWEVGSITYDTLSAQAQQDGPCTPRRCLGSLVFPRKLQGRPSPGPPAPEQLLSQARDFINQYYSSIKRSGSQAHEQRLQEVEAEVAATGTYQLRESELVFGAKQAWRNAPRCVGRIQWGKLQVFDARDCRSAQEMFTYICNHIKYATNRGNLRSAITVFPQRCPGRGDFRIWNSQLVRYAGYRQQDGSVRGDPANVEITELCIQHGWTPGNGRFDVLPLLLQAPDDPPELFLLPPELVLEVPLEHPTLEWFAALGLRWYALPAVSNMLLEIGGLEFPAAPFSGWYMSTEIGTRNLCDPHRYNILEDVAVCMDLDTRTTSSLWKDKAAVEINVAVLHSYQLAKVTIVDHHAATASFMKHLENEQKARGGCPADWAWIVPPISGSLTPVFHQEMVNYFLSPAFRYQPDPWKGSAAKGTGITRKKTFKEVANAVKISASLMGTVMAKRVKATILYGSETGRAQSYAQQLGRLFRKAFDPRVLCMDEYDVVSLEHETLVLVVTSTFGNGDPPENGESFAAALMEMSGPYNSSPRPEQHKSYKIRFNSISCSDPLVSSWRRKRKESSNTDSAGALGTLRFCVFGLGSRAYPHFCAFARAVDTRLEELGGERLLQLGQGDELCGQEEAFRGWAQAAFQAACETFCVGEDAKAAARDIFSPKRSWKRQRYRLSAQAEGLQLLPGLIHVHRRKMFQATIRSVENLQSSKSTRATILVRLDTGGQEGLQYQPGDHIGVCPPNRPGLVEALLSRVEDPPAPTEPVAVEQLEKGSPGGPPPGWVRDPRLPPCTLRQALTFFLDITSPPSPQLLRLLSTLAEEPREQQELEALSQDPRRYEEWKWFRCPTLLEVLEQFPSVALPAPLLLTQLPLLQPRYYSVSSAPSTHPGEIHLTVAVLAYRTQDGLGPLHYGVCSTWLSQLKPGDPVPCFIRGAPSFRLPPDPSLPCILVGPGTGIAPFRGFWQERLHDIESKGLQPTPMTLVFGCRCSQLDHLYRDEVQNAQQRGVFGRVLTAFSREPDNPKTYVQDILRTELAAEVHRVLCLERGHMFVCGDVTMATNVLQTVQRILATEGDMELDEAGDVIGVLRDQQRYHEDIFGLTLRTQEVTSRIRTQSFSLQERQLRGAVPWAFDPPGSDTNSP
In short: (§1)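 Citrulline formation: 20 mM HEPES pH 7.4, 50 μM L-arginine with 0.05 μCi [14C]-L-arginine, 4 μM FAD/FMN/H4B, 1 mM DTT, 1 mg/mL BSA, varied inhibitor; nNOS 12.5 nM, eNOS 25 nM (both plus 1 mM CaCl2, 15 μg/mL calmodulin), iNOS 2.5 nM (mouse, His6-tagged). Initiated with NADPH, 10 min room temperature, stopped pH 5.5 EDTA; [14C]-citrulline separated on Dowex cation exchange, scintillation counted; duplicate.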

[2] = target: T1, Nitric oxide synthase, inducible; assay: Inhibitory concentration against mouse inducible nitric oxide synthase (iNOS); in short: as §1
Nitric oxide synthase 1 = Nitric oxide synthase 1 (Homo sapiens, UniProt P29475); assay: Inhibitory concentration against mammalian Neuronal nitric oxide synthase (nNOS); in short: as §1
Chain of Nitric oxide synthase 1 (P29475 whole entry): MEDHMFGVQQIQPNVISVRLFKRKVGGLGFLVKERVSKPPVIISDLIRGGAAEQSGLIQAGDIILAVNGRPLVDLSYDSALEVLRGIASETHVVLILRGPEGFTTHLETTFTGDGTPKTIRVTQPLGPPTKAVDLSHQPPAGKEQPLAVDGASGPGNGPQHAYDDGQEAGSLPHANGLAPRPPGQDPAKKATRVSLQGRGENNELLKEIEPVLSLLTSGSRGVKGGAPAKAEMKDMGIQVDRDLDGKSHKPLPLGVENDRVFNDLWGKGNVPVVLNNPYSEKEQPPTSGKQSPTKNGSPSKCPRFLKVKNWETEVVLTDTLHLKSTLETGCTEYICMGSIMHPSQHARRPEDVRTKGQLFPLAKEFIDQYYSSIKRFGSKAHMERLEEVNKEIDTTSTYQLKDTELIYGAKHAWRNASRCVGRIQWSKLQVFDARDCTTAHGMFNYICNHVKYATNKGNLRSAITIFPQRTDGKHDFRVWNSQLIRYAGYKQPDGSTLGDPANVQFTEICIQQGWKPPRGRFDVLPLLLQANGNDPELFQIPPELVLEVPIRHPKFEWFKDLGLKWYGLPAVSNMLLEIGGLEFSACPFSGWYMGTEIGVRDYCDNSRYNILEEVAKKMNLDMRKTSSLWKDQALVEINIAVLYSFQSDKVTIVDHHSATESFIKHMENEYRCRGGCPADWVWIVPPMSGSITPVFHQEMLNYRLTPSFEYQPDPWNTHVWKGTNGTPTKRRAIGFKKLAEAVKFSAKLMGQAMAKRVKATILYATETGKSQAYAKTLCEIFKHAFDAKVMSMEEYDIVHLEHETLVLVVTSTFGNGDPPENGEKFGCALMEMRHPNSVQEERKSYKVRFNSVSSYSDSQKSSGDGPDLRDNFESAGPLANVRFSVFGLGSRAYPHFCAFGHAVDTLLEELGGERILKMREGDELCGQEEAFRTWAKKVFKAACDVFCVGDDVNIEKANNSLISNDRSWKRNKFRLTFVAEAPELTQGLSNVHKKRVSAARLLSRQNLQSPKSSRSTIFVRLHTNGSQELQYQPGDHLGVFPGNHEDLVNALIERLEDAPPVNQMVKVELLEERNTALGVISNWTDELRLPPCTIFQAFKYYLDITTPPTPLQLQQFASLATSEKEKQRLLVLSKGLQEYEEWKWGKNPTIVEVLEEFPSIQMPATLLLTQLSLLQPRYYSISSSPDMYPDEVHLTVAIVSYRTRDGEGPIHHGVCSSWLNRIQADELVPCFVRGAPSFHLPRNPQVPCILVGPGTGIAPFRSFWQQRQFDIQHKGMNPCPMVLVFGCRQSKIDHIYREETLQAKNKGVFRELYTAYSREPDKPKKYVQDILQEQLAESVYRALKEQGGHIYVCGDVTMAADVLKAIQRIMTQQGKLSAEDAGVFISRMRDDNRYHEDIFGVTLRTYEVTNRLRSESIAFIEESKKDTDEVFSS

EC50 [1]	IC50 (Nitric oxide synthase 3)	IC50 [2]	Ki [2]	IC50 (Nitric oxide synthase 1)	Compound
180 µM	752 µM	320 µM	58 µM	327 µM	CS/C(=N/N)NCCC[C@H](N)C(=O)O
190 µM	3060 µM	3710 µM	202 µM	1620 µM	NNC(=S)NCCC[C@H](N)C(=O)O
6.6 µM	19.7 µM	13 µM	7 µM	6.7 µM	CS/C(=N/O)NCCC[C@H](N)C(=O)O
